Measurements from different studies.
Lines come from different studies, so protocols differ.
MAP2K6: Dual specificity mitogen-activated protein kinase kinase 6 (MAP2K6, Homo sapiens, UniProt P52564)

CC(C)(C)c1cc(C=C(C#N)C#N)cc(Br)c1O — remaining activity (MAP2K6; enzyme activity, inhibitor; 0.5 µM): 107%
Nc1ncc(-c2nc(N3CCOCC3)nc(N3CCOCC3)n2)c(C(F)F)n1 — remaining binding (MAP2K6; binding, competition with immobilised ligand; 10 µM): 92%
Cn1cncc1[C@](O)(COc1ccc(C#N)cc1-c1ccc(OC(F)(F)F)cc1)c1ccc(C#N)cc1 — remaining binding (MAP2K6; cell-free assay, competition with immobilised ligand; 1 µM): 76%
Cc1nn(C)cc1-c1nc2c(N3CCN(Cc4ccc(Cl)cc4)CC3)c(Cl)cnc2[nH]1 — remaining binding (MAP2K6; binding, competition with immobilised ligand; 1 µM): 73%
O=c1[nH]c2ccccc2n1C1CCN(Cc2ccc(-c3[nH]c4cc5ncnc5cc4nc3-c3ccccc3)cc2)CC1 — remaining signal (MAP2K6; cell-free assay; 0.5 µM): 101%
Cn1cc(-c2cccc(N3CCc4c(sc5c4CC(C)(C)C5)C3=O)c2CO)cc(Nc2ccncn2)c1=O — inhibition (Dual specificity mitogen-activated protein kinase kinase 6 (MAP2K6, Homo sapiens, UniProt P52564, S207E/T211E); enzyme activity, inhibitor; 1 µM): -4%
COc1ncccc1-c1cnn2ccc(N3CCN(C(=O)OC(C)C)CC3)nc12 — remaining binding (MAP2K6; binding, competition with immobilised ligand; 1 µM): 56%
N#CC1(c2ccccn2)CCN(Cc2cc(C(=O)O)c(=O)n3ccccc23)CC1 — remaining binding (MAP2K6; cell-free assay, competition with immobilised ligand; 1 µM): 99%
Cn1cc(-c2cc(F)cc(N3CCn4c(cc5c4CCCC5)C3=O)c2CO)cc(Nc2ccc(N3CCN(C4COC4)CC3)cn2)c1=O — inhibition (MAP2K6; enzyme activity, inhibitor; 0.1 µM): 4%
